How the values were obtained:
Thymidine kinase = biological target: T1, Thymidine kinase (Human alphaherpesvirus 1, UniProt Q9QNF7); experiment: Inhibition of HSV1 thymidine kinase assessed as inhibition of [methyl-3H]dThd phosphorylation after 30 mins by scintillation counting
T1 sequence (Q9QNF7 whole entry): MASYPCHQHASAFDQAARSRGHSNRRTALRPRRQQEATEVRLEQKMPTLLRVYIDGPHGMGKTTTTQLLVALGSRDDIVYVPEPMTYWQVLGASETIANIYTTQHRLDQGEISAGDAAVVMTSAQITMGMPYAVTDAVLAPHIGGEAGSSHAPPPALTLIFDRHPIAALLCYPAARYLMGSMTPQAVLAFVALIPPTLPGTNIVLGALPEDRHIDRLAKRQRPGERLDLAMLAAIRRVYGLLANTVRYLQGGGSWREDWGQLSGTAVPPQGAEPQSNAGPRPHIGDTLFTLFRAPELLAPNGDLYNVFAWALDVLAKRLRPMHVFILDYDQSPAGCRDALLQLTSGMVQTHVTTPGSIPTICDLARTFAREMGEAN
How it was run: (§1)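 Recombinant enzyme in 50 mM Tris/HCl pH 8.0, 2.5 mM MgCl2, 10 mM DTT, 0.5 mM CHAPS, 3 mg/mL BSA, 2.5 mM ATP and 1 μM [methyl-3H]dThd. Inhibitor at 5-fold dilutions; 37 °C for 30 min, within the linear range. Reaction spotted on DE-81 filter disks, which were washed in 1 mM ammonium formate, water and ethanol. Radioactivity counted by scintillation. IC50 is the concentration halving dThd phosphorylation.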

Deoxynucleoside kinase = biological target: T2, Deoxynucleoside kinase (Drosophila melanogaster, UniProt Q9XZT6); experiment: Inhibition of Drosophila melanogaster multifunctional deoxynucleoside kinase assessed as inhibition of [methyl-3H]dThd phosphorylation after 30 mins by scintillation counting; how it was run: as §1
T2 sequence (Q9XZT6 whole entry): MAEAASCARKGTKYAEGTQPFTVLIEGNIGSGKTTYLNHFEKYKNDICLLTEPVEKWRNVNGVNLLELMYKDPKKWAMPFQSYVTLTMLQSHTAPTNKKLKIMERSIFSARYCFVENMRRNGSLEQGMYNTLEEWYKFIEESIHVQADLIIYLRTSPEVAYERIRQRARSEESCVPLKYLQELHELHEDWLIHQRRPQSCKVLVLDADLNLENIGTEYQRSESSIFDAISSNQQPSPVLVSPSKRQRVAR

[1] = biological target: T3, Thymidine kinase, cytosolic (Homo sapiens, UniProt P04183); experiment: Inhibition of human recombinant cytosolic thymidine kinase 1 assessed as inhibition of [methyl-3H]dThd phosphorylation after 30 mins by scintillation counting; how it was run: as §1
T3 sequence (P04183 whole entry): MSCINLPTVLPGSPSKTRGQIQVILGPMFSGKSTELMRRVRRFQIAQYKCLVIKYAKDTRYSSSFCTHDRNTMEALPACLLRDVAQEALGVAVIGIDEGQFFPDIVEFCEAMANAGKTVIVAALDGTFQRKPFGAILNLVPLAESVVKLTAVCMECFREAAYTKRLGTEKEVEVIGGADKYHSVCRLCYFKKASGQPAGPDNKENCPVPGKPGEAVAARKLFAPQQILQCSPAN

[2] = biological target: T4, Thymidine kinase 2, mitochondrial (Homo sapiens, UniProt O00142); experiment: Inhibition of human recombinant mitochondrial thymidine kinase 2 assessed as inhibition of [methyl-3H]dThd phosphorylation after 30 mins by scintillation counting; how it was run: as §1
T4 sequence (O00142 whole entry): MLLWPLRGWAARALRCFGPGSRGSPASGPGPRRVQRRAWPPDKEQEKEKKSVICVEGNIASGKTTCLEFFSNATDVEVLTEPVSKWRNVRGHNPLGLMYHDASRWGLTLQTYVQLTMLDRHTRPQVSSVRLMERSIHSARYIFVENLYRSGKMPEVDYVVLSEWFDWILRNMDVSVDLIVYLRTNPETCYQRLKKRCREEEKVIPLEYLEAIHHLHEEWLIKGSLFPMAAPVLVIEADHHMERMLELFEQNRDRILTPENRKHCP

[3] = Inhibition of Varicella zoster virus thymidine kinase assessed as inhibition of [methyl-3H]dThd phosphorylation after 30 mins by scintillation counting; design: species or system Human alphaherpesvirus 3; how it was run: as §1
Homo sapiens = species on record: Homo sapiens; experiment: Selectivity ratio of IC50 for human recombinant cytosolic thymidine kinase 1 to IC50 for human recombinant mitochondrial thymidine kinase 2
[4] = biological target: T4, Thymidine kinase 2, mitochondrial; experiment: Inhibition of thymidine kinase 2
[5] = biological target: T4, Thymidine kinase 2, mitochondrial; experiment: Competitive inhibition of human recombinant mitochondrial thymidine kinase 2 using ATP as substrate by Lineweaver-Burke plotting; conditions: in the assay text read “using thymidine as substrate” for “using ATP as substrate”
How it was run: (§2)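 Purified recombinant TK-2 in the same radiometric filter-binding assay. For dThd-varied kinetics, dThd was 0.4–5 μM with ATP saturating at 2.5 mM. For ATP-varied kinetics, ATP was 5–100 μM with dThd saturating at 20 μM. Km, Ki and inhibition mode were derived from Lineweaver-Burk plots.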

[6] = biological target: T4, Thymidine kinase 2, mitochondrial; experiment: Uncompetitive inhibition of human recombinant mitochondrial thymidine kinase 2 using thymidine as substrate by Lineweaver-Burke plotting; conditions: in the assay text read “using ATP as substrate” for “using thymidine as substrate”; how it was run: as §2

Compound | IC50 (Thymidine kinase) | IC50 (Deoxynucleoside kinase) | IC50 [1] | IC50 [2] | IC50 [3] | Ratio IC50 (Homo sapiens) | Ki [4] | Ki [5] | Ki [6] | IC50 [4]
Cc1cn([C@H]2C[C@H](n3nncc3-c3ccc(Cl)cc3)[C@@H](CO)O2)c(=O)[nH]c1=O | 392 µM | 30 µM | 109 µM | 4000 nM |  |  |  |  |  | 
Cc1cn([C@H]2C[C@H](n3cc(CC4CCCC4)nn3)[C@@H](CO)O2)c(=O)[nH]c1=O | 48 µM | 3 µM | 177 µM | 150 nM | 3.1 µM |  |  |  |  | 
Cc1cn([C@H]2C[C@H](n3cc(-c4ccc(Cl)c(Cl)c4)nn3)[C@@H](CO)O2)c(=O)[nH]c1=O | 30 µM | 0.99 µM | 75 µM | 42 nM | 2.7 µM |  |  |  |  | 
Cc1cn([C@H]2C[C@H](NC(=S)Nc3ccc(Cl)c(C(F)(F)F)c3)[C@@H](CO)O2)c(=O)[nH]c1=O |  |  | 316 µM | 150 nM |  | 2100 |  |  |  | 
O=c1[nH]c(=O)n([C@@H]2O[C@H](CO)[C@@H](O)C2O)cc1/C=C/Br (single isomer, unassigned) [SORIVUDINE] |  |  |  |  |  |  | 10.4 µM |  |  | 
O=c1[nH]c(=O)n([C@H]2C[C@H](n3cc(-c4ccc(Cl)cc4)nn3)[C@@H](CO)O2)cc1/C=C/Br | 4.5 µM | 0.46 µM | > 500 µM | 36 nM | 1.7 µM | > 14000 |  | 12 nM | 410 nM | 
Cc1cn([C@H]2C[C@H](n3cc(-c4ccccn4)nn3)[C@@H](CO)O2)c(=O)[nH]c1=O | 46 µM | 3.8 µM | 316 µM | 1300 nM | 3.1 µM |  |  |  |  | 
Cc1cn([C@H]2C[C@H](n3ccnn3)[C@@H](CO)O2)c(=O)[nH]c1=O | 212 µM | 40 µM | ≥ 500 µM | 4700 nM | 15 µM |  |  |  |  | 
Cc1cn([C@H]2C[C@H](NC(=S)Nc3ccc(Cl)c(C(F)(F)F)c3)[C@@H](COC(c3ccccc3)(c3ccccc3)c3ccccc3)O2)c(=O)[nH]c1=O | > 500 µM | > 500 µM | > 500 µM | > 500000 nM | > 500 µM |  |  |  |  | 
Cc1cn([C@H]2C[C@H](n3cc(-c4ccccc4)nn3)[C@@H](CO)O2)c(=O)[nH]c1=O | 28 µM | 2.2 µM | 54 µM | 320 nM | 2.5 µM |  |  |  |  | 
CNC(=O)c1ccc(C(OCCCCCCCCn2cc(C)c(=O)[nH]c2=O)(c2ccccc2)c2ccccc2)cc1 |  |  |  |  |  |  |  |  |  | 400 nM
CCCCc1cn([C@H]2C[C@H](n3cc(C)c(=O)[nH]c3=O)O[C@@H]2CO)nn1 | 95 µM | 4.1 µM | 366 µM | 230 nM | 4.3 µM |  |  |  |  | 
Cc1cn([C@H]2C[C@H](n3nncc3-c3ccccc3)[C@@H](CO)O2)c(=O)[nH]c1=O | 445 µM | 17 µM | ≥ 500 µM | 1100 nM | 19 µM |  |  |  |  | 
CCCCCC(=O)N[C@H]1C[C@H](n2cc(C)c(=O)[nH]c2=O)O[C@@H]1CO |  |  |  |  |  |  | 0.15 µM |  |  | 
Cc1cn([C@H]2C[C@H](n3cc(Cc4ccccc4)nn3)[C@@H](CO)O2)c(=O)[nH]c1=O | 158 µM | 3.9 µM | 318 µM | 300 nM | 6.4 µM |  |  |  |  | 
O=c1[nH]c(=O)n([C@H]2C[C@H](n3cc(-c4ccccc4)nn3)[C@@H](CO)O2)cc1/C=C/Br | 36 µM | 2.9 µM | > 500 µM | 250 nM | 3.7 µM |  |  |  |  | 
Cc1cn([C@H]2C[C@H](n3cc(-c4ccc(Cl)cc4)nn3)[C@@H](CO)O2)c(=O)[nH]c1=O | 27 µM | 1.8 µM | 71 µM | 46 nM | 3.3 µM |  |  |  |  | 
